{
  "source": "PubChem BioAssay AID652163",
  "about": "(Broad Institute, 2013)",
  "note": "The whole screen tested about 360,000 compounds, of which about 500 (0.14%) were called active.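 Rule for the calls: active = mean inhibition of at least 70% across replicates, with every replicate also reaching that level; inconclusive = mean inhibition reaches 70% but some replicates fall short; inactive = mean inhibition below 70%.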 This excerpt belongs to a sample that is enriched for actives.",
  "data": [
    {"target": "Protein S100-A4 (Homo sapiens) (UniProt P26447)", "sequence (P26447 whole entry, looked up)": "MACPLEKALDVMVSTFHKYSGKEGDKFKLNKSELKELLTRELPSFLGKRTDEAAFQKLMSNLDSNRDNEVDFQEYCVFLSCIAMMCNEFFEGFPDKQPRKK", "experiment": "inhibitors of S100A4-myosin IIA peptide binding, primary screen, biochemical, fluorescence polarization, TAMRA-MyoIIA peptide (AID 652163)", "settings": "at 10.7 µM, stronger effect = higher value", "outline": "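Test system: S100A4 monomer protein. Medium: HEPES buffer with Ca2+, pH 7.2. Reagent: fluorescent myosin IIA peptide, 5 nM. Compound dosing: single-point compound testing. Timing: 5 min between mix addition and reading. Benchmarks: DMSO neutral and TFP positive wells.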", "values": [
      {"smiles": "O=C(N[C@@H]1CC[C@@H](CC(=O)N2CCc3ccccc3C2)O[C@@H]1CO)C1CCOCC1", "inhibition": "13.9% (inactive)"},
      {"smiles": "COc1ccccc1-c1cnc2c(c1)C(=O)N([C@@H](C)CO)C[C@H](C)[C@H](CN(C)CC1CCOCC1)O2", "inhibition": "-4.73% (inactive)"},
      {"smiles": "Cc1cccc(S(=O)(=O)N2C[C@@H]3[C@H](c4ccccc42)[C@@H](CO)N3C(=O)c2ccccc2)c1", "inhibition": "3.03% (inactive)"},
      {"smiles": "CC(C)NC(=O)N[C@@H]1CC[C@@H](CCNS(=O)(=O)Cc2ccccc2)O[C@@H]1CO", "inhibition": "-2.44% (inactive)"},
      {"smiles": "CCC(=O)Nc1ccc2c(c1)C(=O)N(C)C[C@H](OC)[C@@H](C)CN(C(=O)c1cnccn1)[C@@H](C)CO2", "inhibition": "10.3% (inactive)"},
      {"smiles": "COc1cccc(CC2(CO)CCCN(CC3=Cc4cc(OC)ccc4OC3)C2)c1", "note": "(centres undefined)", "inhibition": "-14.5% (inactive)"},
      {"smiles": "C[C@@H]1CN([C@H](C)CO)C(=O)c2cc(NC(=O)Nc3ccc(F)cc3)ccc2O[C@@H](C)CCCCO[C@H]1CN(C)Cc1ccc(Cl)c(Cl)c1", "inhibition": "4.63% (inactive)"},
      {"smiles": "CC(C)NC(=O)N(C)C[C@H]1Oc2ncc(-c3ccc(C(=O)N(C)C)cc3)cc2C(=O)N([C@H](C)CO)C[C@H]1C", "inhibition": "-3.24% (inactive)"},
      {"smiles": "C[C@@H]1CN([C@@H](C)CO)C(=O)c2cc(NC(=O)c3ccncc3)ccc2O[C@H]1CN(C)Cc1ccc(C(=O)O)cc1", "inhibition": "3.13% (inactive)"},
      {"smiles": "Cc1cccc(S(=O)(=O)N2C[C@@H]3[C@H](c4ccccc42)[C@H](CO)N3CC2CCOCC2)c1", "inhibition": "86.4% (active)"},
      {"smiles": "CO[C@H]1CN(C)C(=O)c2cc(NC(=O)C3CCC3)ccc2OC[C@H](C)N(C)C[C@H]1C", "inhibition": "6.42% (inactive)"},
      {"smiles": "CO[C@H]1CN(C)C(=O)c2ccc(NC(=O)Nc3ccc4c(c3)OCO4)cc2OC[C@H](C)NC[C@H]1C", "inhibition": "6.05% (inactive)"},
      {"smiles": "Cc1noc(C)c1NC(=O)Nc1ccc2c(c1)C(=O)N([C@H](C)CO)C[C@@H](C)[C@@H](CN(C)S(=O)(=O)c1ccc(Cl)cc1)OCCCC[C@H](C)O2", "inhibition": "108% (active)"},
      {"smiles": "C[C@@H]1CN([C@H](C)CO)C(=O)Cc2cc(NS(=O)(=O)c3ccc(Cl)cc3)ccc2O[C@@H]1CN(C)C", "inhibition": "-3.76% (inactive)"},
      {"smiles": "CCCC(=O)N1CC2(C1)CN(C(=O)Nc1cccc(F)c1)[C@@H](CO)c1c2c2ccc(OC)cc2n1C", "inhibition": "14.3% (inactive)"},
      {"smiles": "C[C@@H]1CN([C@@H](C)CO)C(=O)c2cc(NS(=O)(=O)c3cn(C)cn3)ccc2O[C@@H]1CN(C)C(=O)NC1CCCCC1", "inhibition": "12.5% (inactive)"},
      {"smiles": "C[C@H](CO)N1C[C@H](C)[C@@H](CN(C)Cc2ccncc2)Oc2cc(Br)ccc2S1(=O)=O", "inhibition": "-8.65% (inactive)"},
      {"smiles": "C[C@@H]1CN([C@@H](C)CO)C(=O)c2cc(NS(C)(=O)=O)ccc2O[C@@H]1CN(C)C(=O)Nc1ccccc1", "inhibition": "-7.83% (inactive)"},
      {"smiles": "C[C@@H]1CN([C@@H](C)CO)C(=O)c2cccc(NC(=O)Nc3ccccc3)c2O[C@H]1CN(C)Cc1ccccc1", "inhibition": "-2.48% (inactive)"},
      {"smiles": "C[C@@H]1CN([C@H](C)CO)C(=O)c2cccc(NC(=O)C3CCCCC3)c2O[C@@H]1CN(C)C(=O)NC1CCCCC1", "inhibition": "1.54% (inactive)"},
      {"smiles": "CC(C)CC#Cc1ccc([C@@H]2[C@@H](CO)N3C(=O)CN(C(=O)Nc4ccc(F)cc4)C[C@H]23)cc1", "inhibition": "-1.01% (inactive)"},
      {"smiles": "CCC(=O)N1CCCCN2[C@H](C1)[C@@H](c1ccc(/C=C/c3ccccc3)cc1)[C@@H]2CO", "inhibition": "3.9% (inactive)"},
      {"smiles": "CO[C@@H]1CN(C)C(=O)c2cc(NC(=O)C3CC3)ccc2OC[C@H](C)N(C(=O)CN(C)C)C[C@H]1C", "inhibition": "-3.57% (inactive)"},
      {"smiles": "CN1c2ccc(-c3ccccc3)cc2[C@@H]2[C@@H](CCN2C(=O)c2ccncc2)[C@@H]1CO", "inhibition": "0.924% (inactive)"},
      {"smiles": "Cn1cnc(S(=O)(=O)N2C[C@@H](O)COC[C@@H]3O[C@H](CC(=O)NC4CCC4)CC[C@H]32)c1", "inhibition": "0.326% (inactive)"},
      {"smiles": "CCS(=O)(=O)N1[C@H](CO)[C@@H](c2ccccc2)C12CN(C(=O)C1CCC1)C2", "inhibition": "-10% (inactive)"},
      {"smiles": "CNC[C@@H]1Oc2ncc(-c3ccc(F)cc3)cc2C(=O)N([C@H](C)CO)C[C@@H]1C", "inhibition": "6.49% (inactive)"},
      {"smiles": "CN1CCN(C(=O)C[C@@H]2CC[C@@H]3[C@@H](COc4ccc(NC(=O)c5ccc(F)c(F)c5)cc4C(=O)N3C)O2)CC1", "inhibition": "-20.1% (inactive)"},
      {"smiles": "CC(C)NC(=O)N(C)C[C@H]1Oc2ccc(NS(C)(=O)=O)cc2CC(=O)N([C@@H](C)CO)C[C@@H]1C", "inhibition": "6.04% (inactive)"},
      {"smiles": "N#C[C@H]1[C@@H](c2ccccc2C2=CCCC2)[C@H](CO)N1C(=O)c1cccc(F)c1", "inhibition": "7.35% (inactive)"},
      {"smiles": "CO[C@H]1CN(C)C(=O)c2cc(NC(=O)Nc3ccc4c(c3)OCO4)ccc2OC[C@@H](C)NC[C@@H]1C", "inhibition": "127% (active)"},
      {"smiles": "COc1ccccc1S(=O)(=O)N[C@@H]1C=C[C@H](CC(=O)N2CCN(C)CC2)O[C@@H]1CO", "inhibition": "59.7% (inactive)"},
      {"smiles": "C[C@@H]1CCCCO[C@H](CN(C)C(=O)c2ccccc2)[C@H](C)CN([C@@H](C)CO)C(=O)c2cc(NC(=O)Nc3ccc4c(c3)OCO4)ccc2O1", "inhibition": "-5.3% (inactive)"},
      {"smiles": "CO[C@@H]1CN(C)C(=O)c2cc(NC(=O)c3ccccc3)ccc2OC[C@H](C)N(C(=O)CN(C)C)C[C@H]1C", "inhibition": "-0.975% (inactive)"},
      {"smiles": "CN1c2ccc(-c3ccccc3)cc2[C@@H]2[C@@H](CCN2C(=O)c2ccccc2)[C@H]1CO", "inhibition": "80% (active)"},
      {"smiles": "Cc1ccc(S(=O)(=O)N[C@@H]2CC[C@@H](CCn3cc(C4CC4)nn3)O[C@@H]2CO)cc1", "inhibition": "1.11% (inactive)"},
      {"smiles": "C[C@@H]1CCCCO[C@H](CN(C)Cc2ccccc2)[C@H](C)CN([C@H](C)CO)C(=O)c2cc(NS(=O)(=O)c3ccc(Cl)cc3)ccc2O1", "inhibition": "-1.24% (inactive)"},
      {"smiles": "O=C(Cc1ccccc1)N1C[C@H]2[C@@H](c3ccccc31)[C@H](CO)N2C(=O)c1ccc(F)cc1", "inhibition": "7.78% (inactive)"},
      {"smiles": "C[C@@H]1CN([C@H](C)CO)C(=O)c2cc(NC(=O)Cn3cnnn3)ccc2O[C@@H]1CN(C)CC1CC1", "inhibition": "13.2% (inactive)"},
      {"smiles": "CO[C@H]1CN(C)C(=O)c2cc(NC(=O)Nc3ccccc3F)ccc2OC[C@@H](C)N(CCC(F)(F)F)C[C@@H]1C", "inhibition": "-11.4% (inactive)"},
      {"smiles": "CC(C)NC(=O)Nc1ccc2c(c1)C(=O)N([C@@H](C)CO)C[C@@H](C)[C@H](CN(C)C(=O)Cc1ccccc1)OCCCC[C@H](C)O2", "inhibition": "2.76% (inactive)"},
      {"smiles": "COc1ccc(CN(C)C[C@H]2Oc3c(NS(=O)(=O)c4ccc(C)cc4)cccc3C(=O)N([C@@H](C)CO)C[C@@H]2C)cc1", "inhibition": "-5.34% (inactive)"},
      {"smiles": "O=C([C@@H]1[C@@H](CO)[C@@H]2Cn3c(ccc(-c4ccccc4F)c3=O)[C@H]1N2C(=O)C1CCC1)N1CCCCC1", "inhibition": "3.88% (inactive)"},
      {"smiles": "Nc1ncnc2c1ncn2C1OC(CO)CC1O", "note": "(centres undefined)", "inhibition": "0.763% (inactive)"},
      {"smiles": "Cc1noc(C)c1NC(=O)Nc1ccc2c(c1)C(=O)N([C@H](C)CO)C[C@@H](C)[C@H](CN(C)S(=O)(=O)c1ccc(Cl)cc1)OCCCC[C@H](C)O2", "inhibition": "-9.02% (inactive)"},
      {"smiles": "COc1ccc(CN(C)C[C@H]2Oc3c(NC(=O)Nc4ccccc4)cccc3C(=O)N([C@@H](C)CO)C[C@@H]2C)cc1", "inhibition": "91.2% (active)"},
      {"smiles": "COCC#Cc1cnc2c(c1)C(=O)N([C@H](C)CO)C[C@@H](C)[C@@H](CN(C)C(=O)Nc1cccc(F)c1)O2", "inhibition": "-1.97% (inactive)"},
      {"smiles": "CN(C)C(=O)[C@@H]1[C@@H](CO)[C@@H]2Cn3c(ccc(-c4ccccc4F)c3=O)[C@@H]2N1C(=O)C1CC1", "inhibition": "-4.07% (inactive)"},
      {"smiles": "CO[C@H]1CN(C)C(=O)c2cc(NC(=O)C3CC3)ccc2OC[C@H](C)N(C(=O)CN(C)C)C[C@H]1C", "inhibition": "99.6% (active)"},
      {"smiles": "CN1c2ccc([N+](=O)[O-])cc2C(C)(C)C12C=Cc1cc(C(=O)O)ccc1O2", "note": "(centres undefined)", "inhibition": "-14.5% (inactive)"},
      {"smiles": "CC(C)NC(=O)N(C)C[C@@H]1Oc2ccc(NC(=O)C3CCCCC3)cc2CC(=O)N([C@H](C)CO)C[C@@H]1C", "inhibition": "1.64% (inactive)"},
      {"smiles": "COc1ccc2c3c([nH]c2c1)[C@H](CO)N(C(=O)Nc1cccc(F)c1)CC31CCN(S(=O)(=O)c2ccccc2)CC1", "inhibition": "-4.14% (inactive)"},
      {"smiles": "CC(C)CC#Cc1ccc([C@H]2[C@H]3CN(C(=O)c4cnccn4)CC(=O)N3[C@H]2CO)cc1", "inhibition": "1.39% (inactive)"},
      {"smiles": "CC(C)(O)C#Cc1ccc([C@H]2[C@H]3CN(C(=O)c4ccncc4)CCCCN3[C@H]2CO)cc1", "inhibition": "-11.2% (inactive)"},
      {"smiles": "COCC(=O)N1CC(=O)N2[C@H](CO)[C@@H](c3ccc(C#CC4CCCCC4)cc3)[C@@H]2C1", "inhibition": "-8.44% (inactive)"},
      {"smiles": "CO[C@H]1CN(C)C(=O)c2ccc(NS(C)(=O)=O)cc2OC[C@H](C)N(C(=O)C2CCC2)C[C@H]1C", "inhibition": "3.67% (inactive)"},
      {"smiles": "O=C(C[C@@H]1C=C[C@H](NC(=O)CN2CCOCC2)[C@@H](CO)O1)NCc1cccc(F)c1", "inhibition": "12.6% (inactive)"},
      {"smiles": "CO[C@H]1CC[C@H]2CCN(C)C(=O)C[C@@H](c3ccccc3)CN(C)C(=O)c3cccc(C#N)c3OC[C@@H]1O2", "inhibition": "0.912% (inactive)"},
      {"smiles": "C[C@@H]1CN([C@H](C)CO)C(=O)c2cc(-c3ccncc3)cnc2O[C@@H]1CN(C)C(=O)Cc1cccnc1", "inhibition": "11.8% (inactive)"},
      {"smiles": "C[C@H]1CN([C@@H](C)CO)C(=O)c2cccc(NC(=O)c3ccncc3)c2O[C@H]1CN(C)C", "inhibition": "13.8% (inactive)"},
      {"smiles": "O=C(C[C@H]1C=C[C@H](NC(=O)NC2CCCCC2)[C@H](CO)O1)NCc1ccccc1", "inhibition": "11.3% (inactive)"},
      {"smiles": "CN1CCN(C(=O)C[C@@H]2C=C[C@@H](NS(=O)(=O)c3cccc(F)c3)[C@@H](CO)O2)CC1", "inhibition": "103% (active)"},
      {"smiles": "O=C(NCC1CC1)[C@H]1[C@H](CO)[C@H]2Cn3c(ccc(/C=C/c4ccccc4)c3=O)[C@@H]1N2C(=O)C1CCC1", "inhibition": "5.09% (inactive)"}
    ]}
  ]
}
